Screening results from PubChem BioAssay.
HTRA1 inhibitor: blocks human HTRA1 serine peptidase | recombinant HTRA1, FP-rhodamine activity-based probe, fluorescence polarization | inhibition, % at 5.96 µM | hit rate 0.5% among 340,000; in the data active means inhibition above about 36%
SIAE inh: blocks human sialic acid acetylesterase | Q9HAT2 | SIAE FP-Rh probe binding, fluorescence polarization | inhibition, % at 9.66 µM | hit rate 0.69% among 370,000;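 active means inhibition above a cutoff: mean of compounds within the control limits plus 3 SD of those, cut at about 17% in these data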
TCR-CD3 inh: inhibitors of human TCR-CD3 interaction. inhibition, % at 9.4 µM. TAMRA-labeled TCR probe fluorescence, biochemical. hit rate 0.37% among 360,000; in the data active means inhibition above about 19%;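 further: recombinant mutant TCR 2C K166C tagged with TAMRA read by polarization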
PRMT1 inh: inhibitors of human PRMT1; Q99873; recombinant PRMT1, activity-based probe fluorescence polarization; inhibition, % at 2.79 µM; hit rate 1.3% among 370,000;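 active means inhibition above about 21% made by adding two undisclosed values, limit read from the data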
ABHD4 inh: ABHD4 (mouse) inhibition, primary FP screen; hit rate 0.54% among 370,000; inhibition, % at 8.92 µM; purified mABHD4, FP-Rh probe fluorescence polarization;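 active means inhibition exceeding the mean over every tested compound plus 3 SD, cut at about 30% in these data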
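Assay system: Wild-type mouse ABHD4 protein | Medium: HEPES pH 7.0 buffer, 150 mM NaCl, 0.01% Pluronic F-127 | Incubation: Enzyme–compound pre-incubation 45 min, then probe 60 min, both 25 °C | Technique: Fluorescence polarization with parallel and perpendicular emission, 525/598 nm | Evaluation: % inhibition of FP-Rh probe binding versus controls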
Numbers stand for hits; – = inactive; · = no result shown. In the library only some 2.5% were active in any assay of this set; here they are far more common.

SMILES	HTRA1 inhibitor	SIAE inh	TCR-CD3 inh	PRMT1 inh	ABHD4 inh
COc1cccc(C(=O)N[C@H](C(=O)N2CCC[C@H]2C(=O)NCCc2ccccc2Cl)C(C)C)c1	·	–	–	–	–
CCOc1ccc(N2C(=O)CC(SCCN)C2=O)cc1 (stereo unspecified)	–	–	–	22.2	–
O=C1NN(c2ccc(F)c(Cl)c2)C(=O)/C1=C\c1cccc(OC(=O)c2cccs2)c1	–	–	–	24.3	31.8
O=C(Nc1ccc(Cl)cc1Cl)c1cccc(N2C(=O)C=CC2=O)c1	–	–	–	88	–
CCOC(=O)CNC(=O)N(C)[C@H]1C[C@H]2c3[nH]c4c(-c5cccc(C)c5)cccc4c3CCN2C(=O)[C@H]1[C@H](C)O	·	–	·	–	–
CCOc1ccc(N=CNc2ccc(OCC)cc2)cc1	–	–	–	–	–
Cc1ccc(-c2cc(C(=O)Nc3nccs3)c3ccccc3n2)c(C)c1	–	–	–	–	–
CCN1CCN(C2=C(NS(=O)(=O)c3ccc(Br)cc3)C(=O)c3ccccc3C2=O)CC1	–	–	–	22	–
CCCCN1C(=O)N2Cc3ccccc3C2CS1(=O)=O (stereo unspecified)	·	–	·	–	–
CCOC(=O)CC1C(=O)NCCN1Cc1cccc(C(F)(F)F)c1 (stereo unspecified)	–	–	–	23.5	–
COC(=O)C[C@@H]1CC[C@H]2[C@@H](COc3ccc(NC(=O)Nc4ccccc4Cl)cc3C(=O)N2C)O1	·	–	·	–	–
CS(=O)(=O)c1sc2nc(-c3cccs3)cc(-c3ccccc3)c2c1N	–	–	–	65	–
Nc1ccn([C@@H]2O[C@H](C(=O)N[C@H](Cc3ccccc3)C(=O)Nc3ccc4scnc4c3)[C@@H](O)[C@H]2O)c(=O)n1	·	–	–	21	–
O=C(N[C@H](Cc1ccccc1)C(=O)NCc1ccc(OC(F)(F)F)cc1)[C@H]1O[C@@H](n2ccc(=O)[nH]c2=O)[C@H](O)[C@@H]1O	·	–	–	–	–
COc1cccc(Nc2nc(-c3ccc(O)cc3)cs2)c1	–	–	–	–	–
CCNC(=O)N(C)[C@H]1C[C@H]2c3[nH]c4ccccc4c3CCN2C[C@H]1[C@H](C)O	·	–	–	–	–
Cc1ccc(-n2c(SCC(=O)N/N=C/C=C\c3ccccc3[N+](=O)[O-])nnc2-c2ccccc2)cc1	·	–	·	–	–
O=C(O)C1(Nc2ccc([N+](=O)[O-])cc2[N+](=O)[O-])CCCC1	–	–	–	23.0	–
S=c1[nH]nc(COc2ccccc2)n1/N=C/c1ccccc1Cl	–	–	–	23	–
Clc1ccc(C[n+]2csc3ccccc32)cc1	–	–	–	63	–
O=C(Nc1ccccc1C(F)(F)F)NC1(C(=O)N2CCOCC2)CCCCC1	–	–	–	23	–
Cc1cccc(CS(=O)(=O)c2ncc(Cl)c(C(=O)NCc3ccc4c(c3)OCO4)n2)c1	–	–	–	22	–
O=C(NCc1ccccc1)C(c1cccc2ccccc12)n1c(=O)c(-c2ccco2)nc2ccccc21 (stereo unspecified)	·	–	–	–	–
CC(=O)Oc1cc(O)c2c(=O)c(OC(C)=O)c(-c3ccc(OC(C)=O)c(OC(C)=O)c3)oc2c1	50	·	·	·	·
O=C(NN=Cc1ccc(F)cc1)c1ccccc1NS(=O)(=O)c1cccs1	–	–	–	–	–
SMILES	HTRA1 inhibitor	SIAE inh	TCR-CD3 inh	PRMT1 inh	ABHD4 inh
Cc1ccc(C)c(NC(=O)c2ccc(CS(=O)(=O)Cc3ccccc3C)o2)c1	·	–	·	–	–
CCCCn1c2ccccc2c2nnc(SCC(=O)NC3=NN=C(c4ccccc4)CS3)nc21	·	–	–	45	–
Cc1ccc(S(=O)(=O)Cc2ccc(C(=O)OCc3ccccc3)cc2)cc1	–	–	–	–	–
COC(=O)c1ccc(NC(=O)CSC2=NCCN2)cc1	–	–	–	62.5	–
CC(C)OC(=O)c1cn(-c2ccccc2)nc1-c1ccco1	–	–	–	23	–
COc1ccc(S[C@]2(C(=O)N3CCOCC3)CC(=O)N(P(=O)(OC)OC)[C@@H]2c2ccc(OC)cc2)cc1	·	–	·	–	–
COc1ccc(OC)c(C2CC(=O)N3CN(c4cccc(Cl)c4)CSC3=C2C#N)c1 (stereo unspecified)	–	–	–	–	–
CN1CCN(S(=O)(=O)c2cccc(C(=O)Nc3sc4c(c3-c3nc5ccccc5[nH]3)CCCC4)c2)CC1	–	25	–	–	–
CC(=O)Oc1cc2oc(=O)cc(C)c2cc1OC(C)=O	–	–	–	21	–
C/C(=N\Nc1nc2ccccc2c(=O)n1O)c1ccco1	–	–	20	36	–
